Assay results published in ChEMBL document CHEMBL3352760, “Nanomolar-Potency Small Molecule Inhibitor of STAT5 Protein” (ACS Med Chem Lett, 2014).
Active and inactive are the calls of the source. No cut-off for these calls is given here.

Assays:
K562 [1] = test: Cytotoxicity against human K562 cells assessed as reduction in cell viability after 72 hrs by CellTiter-Blue assay; assay type: functional, cell-based; details: K562, 72 h
Procedure, shortened: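 K562 (Bcr-Abl) and MV-4;11 (FLT3-ITD) leukemia cells were exposed to inhibitor over 0.78–50 μM for 72 h. Viability was read by CellTiter-Blue and IC50 taken from the dose series.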

[2] = target: T1, Signal transducer and activator of transcription 5B (Homo sapiens, UniProt P51692); test: Inhibition of STAT5B SH2 domain (unknown origin)-5-FAM-GpYLVLDKW interaction compound treated for 15 mins by fluorescent polarization assay
T1 sequence (P51692 whole entry): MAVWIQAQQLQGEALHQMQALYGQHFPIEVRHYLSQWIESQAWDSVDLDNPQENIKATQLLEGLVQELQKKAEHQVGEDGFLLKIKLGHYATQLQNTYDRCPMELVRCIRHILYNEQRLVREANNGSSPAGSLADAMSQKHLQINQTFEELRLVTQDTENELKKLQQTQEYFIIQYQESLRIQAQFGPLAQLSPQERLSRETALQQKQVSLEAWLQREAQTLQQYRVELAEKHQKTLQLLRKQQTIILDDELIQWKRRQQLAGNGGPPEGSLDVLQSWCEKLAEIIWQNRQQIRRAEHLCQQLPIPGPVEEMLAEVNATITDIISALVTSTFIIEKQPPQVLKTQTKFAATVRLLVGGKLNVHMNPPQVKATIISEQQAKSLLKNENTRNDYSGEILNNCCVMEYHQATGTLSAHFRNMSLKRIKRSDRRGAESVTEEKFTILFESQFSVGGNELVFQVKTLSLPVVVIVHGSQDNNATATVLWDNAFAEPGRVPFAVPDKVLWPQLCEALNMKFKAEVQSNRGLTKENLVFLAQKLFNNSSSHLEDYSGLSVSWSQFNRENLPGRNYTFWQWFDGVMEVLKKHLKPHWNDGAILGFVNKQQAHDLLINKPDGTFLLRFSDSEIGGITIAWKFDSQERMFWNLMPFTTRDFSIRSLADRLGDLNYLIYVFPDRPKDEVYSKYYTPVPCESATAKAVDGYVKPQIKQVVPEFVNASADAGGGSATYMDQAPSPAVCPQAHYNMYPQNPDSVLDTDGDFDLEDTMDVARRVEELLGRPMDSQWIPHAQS
Procedure, shortened: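 Fluorescence polarization used STAT5B SH2 domain bound to the fluorescein-labelled phosphopeptide 5-FAM-GpYLVDKW, with inhibitor tested up to 100 μM. Polarization was read every 15 min over 1 h to confirm the probe stayed bound and to pick the time of maximal change. Ki values were derived from the data.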

[3] = Cytotoxicity against human CD34-positive umbilical cord cells assessed as reduction in cell viability at 10 uM after 72 hrs by CellTiter-Blue assay; assay type: cell-based
Procedure, shortened: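 Healthy human CD34+ umbilical cord cells received a single 10 μM dose, with MV4;11 cells run alongside. Cell viability was then measured.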

K562 [4] = test: Effect on total STAT5 level in human K562 cells at 15 uM after 5 hrs by Western blotting; assay type: functional, cell-based
Procedure, shortened: (§1)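 K562 cells were treated for 5 h across a dose range, then harvested. Immunoblots probed phospho-STAT5 (Y694), total STAT5 and cleaved PARP-1.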

K562 [5] = test: Inhibition of STAT5 phosphorylation at Y694 residue in human K562 cells at 10 uM after 5 hrs by Western blotting; assay type: cell-based; procedure, shortened: as §1
K562 [6] = test: Inhibition of STAT5 phosphorylation at Y694 residue in human K562 cells assessed as decreases in MCL-1 expression at 15 uM after 24 hrs by Western blotting; assay type: cell-based
Procedure, shortened: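 K562 cells were exposed to 15 μM for 24 h. Lysates were immunoblotted for cleaved PARP-1, cleaved caspase-3 and MCL-1.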

K562 [7] = test: Inhibition of STAT5 phosphorylation at Y694 residue in human K562 cells assessed as decreases in MYC expression after 5 hrs by Western blotting; assay type: cell-based
Procedure, shortened: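 K562 cells were dosed for 5 h at the same concentrations used for pSTAT5 inhibition. MYC protein was followed by immunoblot.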

MV4-11 = test: Cytotoxicity against human MV4-11 cells assessed as reduction in cell viability after 72 hrs by CellTiter-Blue assay; details: MV4-11, 72 h
K562 [8] = test: Inhibition of STAT5 phosphorylation at Y694 residue in human K562 cells after 5 hrs by Western blotting; assay type: cell-based; procedure, shortened: as §1
JAK2/JAK1 (Homo sapiens) = JAK2/JAK1 (Homo sapiens) (UniProt P23458+O60674); test: Inhibition of JAK1/2 (unknown origin); assay type: protein-complex assay
[9] = target: Receptor-type tyrosine-protein kinase FLT3 (Homo sapiens) (UniProt P36888); test: Inhibition of FLT3 (unknown origin)
[10] = target: Signal transducer and activator of transcription 3 (Homo sapiens) (UniProt P40763); details: MDA-MB-231, 15 uM
MDA-MB-231 [11] = test: Effect on total STAT3 level in human MDA-MB-231 cells at 15 uM after 5 hrs by Western blotting; assay type: functional, cell-based
Procedure, shortened: (§2)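 MDA-MB-231 breast cancer cells carry high pSTAT3 and negligible pSTAT5. They were treated up to 20 μM and immunoblotted for pSTAT3, total STAT3 and total STAT5.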

[12] = target: Tyrosine-protein kinase ABL1 (Homo sapiens) (UniProt P00519); test: Inhibition of ABL (unknown origin)
[13] = target: T1, Signal transducer and activator of transcription 5B; test: Binding affinity to full-length His-tagged STAT5B (unknown origin) by surface plasmon resonance assay
MDA-MB-231 [14] = test: Effect on total STAT5 level in human MDA-MB-231 cells at 15 uM after 5 hrs by Western blotting; assay type: functional, cell-based; procedure, shortened: as §2

Chain of Signal transducer and activator of transcription 3 (Homo sapiens) (P40763 whole entry): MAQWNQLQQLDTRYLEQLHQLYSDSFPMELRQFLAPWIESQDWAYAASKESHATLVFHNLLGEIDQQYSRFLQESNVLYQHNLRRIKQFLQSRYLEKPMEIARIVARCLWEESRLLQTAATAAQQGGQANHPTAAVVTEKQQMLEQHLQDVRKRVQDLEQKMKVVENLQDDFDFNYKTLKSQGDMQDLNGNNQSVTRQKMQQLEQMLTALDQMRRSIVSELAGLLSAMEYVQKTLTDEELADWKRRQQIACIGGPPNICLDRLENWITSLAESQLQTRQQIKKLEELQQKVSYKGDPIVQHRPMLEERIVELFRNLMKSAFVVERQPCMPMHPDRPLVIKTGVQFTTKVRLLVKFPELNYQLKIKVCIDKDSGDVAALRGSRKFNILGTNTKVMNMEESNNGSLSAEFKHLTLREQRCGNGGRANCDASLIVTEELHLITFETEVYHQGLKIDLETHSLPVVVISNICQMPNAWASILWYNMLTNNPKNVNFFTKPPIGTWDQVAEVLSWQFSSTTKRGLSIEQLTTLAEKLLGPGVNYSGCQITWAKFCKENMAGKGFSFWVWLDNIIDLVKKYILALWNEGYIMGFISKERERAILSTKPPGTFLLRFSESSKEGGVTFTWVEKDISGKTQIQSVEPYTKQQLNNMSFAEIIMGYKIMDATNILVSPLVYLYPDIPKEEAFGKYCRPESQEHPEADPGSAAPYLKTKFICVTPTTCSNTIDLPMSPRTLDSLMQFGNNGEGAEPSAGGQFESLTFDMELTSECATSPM
Chain of Receptor-type tyrosine-protein kinase FLT3 (Homo sapiens) (P36888 whole entry): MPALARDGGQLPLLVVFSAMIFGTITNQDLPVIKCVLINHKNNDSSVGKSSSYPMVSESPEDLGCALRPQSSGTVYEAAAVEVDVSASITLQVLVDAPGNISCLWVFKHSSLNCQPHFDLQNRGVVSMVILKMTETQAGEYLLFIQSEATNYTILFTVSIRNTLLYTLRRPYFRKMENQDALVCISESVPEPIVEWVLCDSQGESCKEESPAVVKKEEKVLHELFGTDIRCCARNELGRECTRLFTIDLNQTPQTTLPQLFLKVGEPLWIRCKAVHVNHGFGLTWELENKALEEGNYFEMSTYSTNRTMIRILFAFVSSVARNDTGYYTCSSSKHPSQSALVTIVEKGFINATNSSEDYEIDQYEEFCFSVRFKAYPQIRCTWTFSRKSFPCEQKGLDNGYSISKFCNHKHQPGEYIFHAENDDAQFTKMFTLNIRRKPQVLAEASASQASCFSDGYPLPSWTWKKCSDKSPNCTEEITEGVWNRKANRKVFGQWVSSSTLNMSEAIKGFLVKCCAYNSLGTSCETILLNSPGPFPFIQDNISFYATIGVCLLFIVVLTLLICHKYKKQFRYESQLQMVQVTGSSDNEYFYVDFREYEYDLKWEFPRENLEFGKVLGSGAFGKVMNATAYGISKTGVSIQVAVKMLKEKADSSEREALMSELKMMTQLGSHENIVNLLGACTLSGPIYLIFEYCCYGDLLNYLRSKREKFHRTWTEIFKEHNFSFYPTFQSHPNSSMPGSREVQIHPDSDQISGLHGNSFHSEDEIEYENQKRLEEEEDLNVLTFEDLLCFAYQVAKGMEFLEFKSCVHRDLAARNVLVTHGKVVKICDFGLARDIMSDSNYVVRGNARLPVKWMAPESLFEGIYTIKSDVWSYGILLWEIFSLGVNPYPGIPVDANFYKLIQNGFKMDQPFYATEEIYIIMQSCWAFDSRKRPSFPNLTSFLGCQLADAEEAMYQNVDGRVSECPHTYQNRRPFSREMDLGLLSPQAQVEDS
Chain of Tyrosine-protein kinase ABL1 (Homo sapiens) (P00519 whole entry): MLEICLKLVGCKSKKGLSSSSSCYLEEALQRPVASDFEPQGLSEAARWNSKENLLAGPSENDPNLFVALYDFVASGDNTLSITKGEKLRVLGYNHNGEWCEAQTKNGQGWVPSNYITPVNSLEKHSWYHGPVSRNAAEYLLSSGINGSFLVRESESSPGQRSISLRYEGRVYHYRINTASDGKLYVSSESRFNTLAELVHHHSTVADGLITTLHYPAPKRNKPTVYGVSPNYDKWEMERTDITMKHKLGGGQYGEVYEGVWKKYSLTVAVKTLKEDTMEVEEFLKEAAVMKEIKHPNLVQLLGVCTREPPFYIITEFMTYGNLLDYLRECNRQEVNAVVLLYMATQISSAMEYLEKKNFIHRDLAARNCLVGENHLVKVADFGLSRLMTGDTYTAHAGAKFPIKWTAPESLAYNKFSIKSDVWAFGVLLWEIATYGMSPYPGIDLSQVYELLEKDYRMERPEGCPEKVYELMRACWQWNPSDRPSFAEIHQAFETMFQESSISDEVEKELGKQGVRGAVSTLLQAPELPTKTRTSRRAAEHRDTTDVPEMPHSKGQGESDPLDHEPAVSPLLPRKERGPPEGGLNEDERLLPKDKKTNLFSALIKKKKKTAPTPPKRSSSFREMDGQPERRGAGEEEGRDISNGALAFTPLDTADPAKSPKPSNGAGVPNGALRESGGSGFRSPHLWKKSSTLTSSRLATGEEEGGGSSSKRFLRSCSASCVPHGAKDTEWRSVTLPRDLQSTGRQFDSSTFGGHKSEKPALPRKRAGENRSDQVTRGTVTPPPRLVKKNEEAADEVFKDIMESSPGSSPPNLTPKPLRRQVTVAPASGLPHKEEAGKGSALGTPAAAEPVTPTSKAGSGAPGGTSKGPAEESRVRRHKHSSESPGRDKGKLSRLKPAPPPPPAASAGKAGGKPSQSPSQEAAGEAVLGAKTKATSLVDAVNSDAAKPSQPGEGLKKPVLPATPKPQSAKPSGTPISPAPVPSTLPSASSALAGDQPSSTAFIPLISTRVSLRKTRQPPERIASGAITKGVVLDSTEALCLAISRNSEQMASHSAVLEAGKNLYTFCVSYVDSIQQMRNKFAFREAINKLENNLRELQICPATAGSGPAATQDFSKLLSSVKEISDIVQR

Row | Ki [2] [µM] | SMILES | further results
1 |  | Cc1cc(C)c(S(=O)(=O)N(CC(=O)N(Cc2cc(C(C)(C)C)cc(C(C)(C)C)c2)c2ccc(C(=O)O)c(O)c2)Cc2ccc(Cl)cc2)c(C)c1 | IC50 (K562 [1]): 3 µM
2 | > 60 | Cc1cc(C)c(S(=O)(=O)N(C)CC(=O)N(CC2CCCO2)c2ccc(C(=O)O)c(O)c2)c(C)c1 (stereo unspecified) | 
3 | > 60 | CN(CC(=O)N(Cc1c(F)c(F)c(F)c(F)c1F)c1ccc(C(=O)O)c(O)c1)S(=O)(=O)c1c(F)c(F)c(F)c(F)c1F | 
4 |  | Cc1cc(C)c(S(=O)(=O)N(CC(=O)N(Cc2ccc3ccccc3c2)c2ccc(C(=O)O)c(O)c2)Cc2ccc(Cl)cc2)c(C)c1 | IC50 (K562 [1]): 3 µM
5 | > 60 | Cc1ccc(CN(C(=O)CN(C)S(=O)(=O)c2c(C)cc(C)cc2C)c2ccc(C(=O)O)c(O)c2)cc1 | 
6 | > 60 | Cc1ccc(CN(C(=O)CN(C)S(=O)(=O)c2c(F)c(F)c(F)c(F)c2F)c2ccc(C(=O)O)c(O)c2)cc1 | 
7 | > 60 | Cc1cc(C)c(S(=O)(=O)N(C)CC(=O)N(Cc2cccs2)c2ccc(C(=O)O)c(O)c2)c(C)c1 | 
8 | > 60 | CN(CC(=O)N(CC12CCC(CC1)C2)c1ccc(C(=O)O)c(O)c1)S(=O)(=O)c1c(F)c(F)c(F)c(F)c1F | 
9 | > 60 | Cc1cc(C)c(S(=O)(=O)N(C)CC(=O)N(CC23CCC(CC2)C3)c2ccc(C(=O)O)c(O)c2)c(C)c1 | 
10 | > 60 | CN(CC(=O)N(Cc1nccn1C)c1ccc(C(=O)O)c(O)c1)S(=O)(=O)c1c(F)c(F)c(F)c(F)c1F | 
11 | > 60 | Cc1cc(C)c(S(=O)(=O)N(C)CC(=O)N(Cc2ccccc2)c2ccc(C(=O)O)c(O)c2)c(C)c1 | 
12 | > 60 | CN(CC(=O)N(Cc1ccc(C(C)(C)C)cc1)c1ccc(C(=O)O)c(O)c1)S(=O)(=O)c1c(F)c(F)c(F)c(F)c1F | 
13 | > 60 | Cc1cc(C)c(S(=O)(=O)N(C)CC(=O)N(Cc2nccn2C)c2ccc(C(=O)O)c(O)c2)c(C)c1 | 
14 | > 60 | CN(CC(=O)N(CC1CC1)c1ccc(C(=O)O)c(O)c1)S(=O)(=O)c1c(F)c(F)c(F)c(F)c1F | 
15 | > 60 | CN(CC(=O)N(Cc1ccc(F)cc1)c1ccc(C(=O)O)c(O)c1)S(=O)(=O)c1c(F)c(F)c(F)c(F)c1F | 
16 | > 60 | Cc1cc(C)c(S(=O)(=O)N(C)CC(=O)N(Cc2ccc(F)cc2)c2ccc(C(=O)O)c(O)c2)c(C)c1 | 
17 |  | O=C(O)c1ccc(N(Cc2ccc3ccccc3c2)C(=O)CN(Cc2ccc(Cl)cc2)S(=O)(=O)c2c(F)c(F)c(F)c(F)c2F)cc1O | IC50 (K562 [1]): 3 µM
18 | > 60 | CN(CC(=O)N(CC1CCCO1)c1ccc(C(=O)O)c(O)c1)S(=O)(=O)c1c(F)c(F)c(F)c(F)c1F (stereo unspecified) | 
19 | > 60 | CN(CC(=O)N(Cc1cccs1)c1ccc(C(=O)O)c(O)c1)S(=O)(=O)c1c(F)c(F)c(F)c(F)c1F | 
20 | > 60 | Cc1cc(C)c(S(=O)(=O)N(C)CC(=O)N(Cc2c(F)c(F)c(F)c(F)c2F)c2ccc(C(=O)O)c(O)c2)c(C)c1 | 
21 | > 60 | Cc1cc(C)c(S(=O)(=O)N(C)CC(=O)N(Cc2ccc(C(C)(C)C)cc2)c2ccc(C(=O)O)c(O)c2)c(C)c1 | 
22 | > 60 | CN(CC(=O)N(Cc1ccccc1)c1ccc(C(=O)O)c(O)c1)S(=O)(=O)c1c(F)c(F)c(F)c(F)c1F | 
23 | > 60 | Cc1cc(C)c(S(=O)(=O)N(C)CC(=O)N(CC2CC2)c2ccc(C(=O)O)c(O)c2)c(C)c1 | 
24 |  | CC(C)(C)c1cc(CN(C(=O)CN(Cc2ccc(Cl)cc2)S(=O)(=O)c2c(F)c(F)c(F)c(F)c2F)c2ccc(C(=O)O)c(O)c2)cc(C(C)(C)C)c1 | Activity [3]: Non-toxic; Activity (K562 [4]): inactive; inhibition (K562 [5]): Active; inhibition (K562 [6]): Active; IC50 (K562 [1]): 3 µM; inhibition (K562 [7]): Dose-dependent effect; IC50 (MV4-11): 3.5 µM; inhibition (K562 [8]): Dose-dependent effect; inhibition (JAK2/JAK1 (Homo sapiens)): inactive; inhibition [9]: inactive; inhibition [10]: inactive; Activity (MDA-MB-231 [11]): inactive; inhibition [12]: inactive; Kd [13]: 0.042 µM; Activity (MDA-MB-231 [14]): inactive

Row | SMILES | Ki [2] [µM] | further results
25 | Cc1cc(C)c(S(=O)(=O)N(C)CC(=O)N(Cc2cc(C(C)(C)C)cc(C(C)(C)C)c2)c2ccc(C(=O)O)c(O)c2)c(C)c1 | 4.77 | IC50 (K562 [1]): 3 µM
26 | Cc1cc(C)c(S(=O)(=O)N(C)CC(=O)N(Cc2ccc3ccccc3c2)c2ccc(C(=O)O)c(O)c2)c(C)c1 | 6.62 | IC50 (K562 [1]): 3 µM
27 | CN(CC(=O)N(Cc1ccc2ccccc2c1)c1ccc(C(=O)O)c(O)c1)S(=O)(=O)c1c(F)c(F)c(F)c(F)c1F | 12.4 | IC50 (K562 [1]): 3 µM
28 | CN(CC(=O)N(Cc1cc(C(C)(C)C)cc(C(C)(C)C)c1)c1ccc(C(=O)O)c(O)c1)S(=O)(=O)c1c(F)c(F)c(F)c(F)c1F | 11.5 | IC50 (K562 [1]): 3 µM
